Active and inactive are the calls of the source. The rule behind the calls is not given here.
Legend:
A2780 = assay: Growth inhibition of human A2780 cells after 48 hrs by sulforhodamine B assay; type: functional
SiHa = assay: Growth inhibition of human SiHa cells after 48 hrs by sulforhodamine B assay; type: functional
A549 = assay: Growth inhibition of human A549 cells after 48 hrs by sulforhodamine B assay; type: functional
HOP-62 = assay: Growth inhibition of human HOP62 cells after 48 hrs by sulforhodamine B assay; type: functional
COLO 205 [1] = assay: Growth inhibition of human COLO205 cells after 48 hrs by sulforhodamine B assay; type: functional
[2] = (§1) Growth inhibition of human DWD cells after 48 hrs by sulforhodamine B assay; type: functional
Gurav = assay: (§2) Growth inhibition of human Gurav cells after 48 hrs by sulforhodamine B assay; type: functional
KB = assay: Growth inhibition of human KB cells after 48 hrs by sulforhodamine B assay; type: functional
MCF7 = assay: Growth inhibition of human MCF7 cells after 48 hrs by sulforhodamine B assay; type: functional; conditions: MCF7, 48 h
ZR-75-1 = assay: Growth inhibition of human ZR-75-1 cells after 48 hrs by sulforhodamine B assay; type: functional
DWD = assay: as §1; type: functional
[3] = as §2; type: functional
COLO 205 [4] = assay: Induction of apoptosis in human COLO205 cells assessed as caspase-3 activation at 2 uM after 24 hrs by Western blotting analysis; type: functional, cell-based
Procedure, shortened: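 Colo-205 cells grown to 80% confluency, 2 µM final for 24 h; RIPA lysates with protease inhibitors, Bradford-quantified, 50 µg protein per lane on 12% SDS-PAGE, PVDF transfer, probed overnight at 4 °C for active caspase-3, β-actin as loading control, chemiluminescent detection.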

COLO 205 [5] = assay: Induction of apoptosis in human COLO205 cells assessed as caspase-3 activation at 2 uM after 24 hrs by ELISA; type: functional, cell-based
Procedure, shortened: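 Colo-205 cells exposed 24 h at 2 µM; lysates in 2X reaction buffer with DTT plus caspase substrate, 1 h at 37 °C; fluorescence read at ex 400/em 505 nm; three independent experiments, mean ± S.D., versus untreated control.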

[6] = molecular target: DNA topoisomerase 2-alpha (Homo sapiens) (UniProt P11388); assay: Inhibition of human topoisomerase 2alpha-mediated relaxation of supercoiled pBR322 DNA at 2 uM after 30 mins by agarose gel electrophoresis
Chain of DNA topoisomerase 2-alpha (Homo sapiens) (P11388 whole entry): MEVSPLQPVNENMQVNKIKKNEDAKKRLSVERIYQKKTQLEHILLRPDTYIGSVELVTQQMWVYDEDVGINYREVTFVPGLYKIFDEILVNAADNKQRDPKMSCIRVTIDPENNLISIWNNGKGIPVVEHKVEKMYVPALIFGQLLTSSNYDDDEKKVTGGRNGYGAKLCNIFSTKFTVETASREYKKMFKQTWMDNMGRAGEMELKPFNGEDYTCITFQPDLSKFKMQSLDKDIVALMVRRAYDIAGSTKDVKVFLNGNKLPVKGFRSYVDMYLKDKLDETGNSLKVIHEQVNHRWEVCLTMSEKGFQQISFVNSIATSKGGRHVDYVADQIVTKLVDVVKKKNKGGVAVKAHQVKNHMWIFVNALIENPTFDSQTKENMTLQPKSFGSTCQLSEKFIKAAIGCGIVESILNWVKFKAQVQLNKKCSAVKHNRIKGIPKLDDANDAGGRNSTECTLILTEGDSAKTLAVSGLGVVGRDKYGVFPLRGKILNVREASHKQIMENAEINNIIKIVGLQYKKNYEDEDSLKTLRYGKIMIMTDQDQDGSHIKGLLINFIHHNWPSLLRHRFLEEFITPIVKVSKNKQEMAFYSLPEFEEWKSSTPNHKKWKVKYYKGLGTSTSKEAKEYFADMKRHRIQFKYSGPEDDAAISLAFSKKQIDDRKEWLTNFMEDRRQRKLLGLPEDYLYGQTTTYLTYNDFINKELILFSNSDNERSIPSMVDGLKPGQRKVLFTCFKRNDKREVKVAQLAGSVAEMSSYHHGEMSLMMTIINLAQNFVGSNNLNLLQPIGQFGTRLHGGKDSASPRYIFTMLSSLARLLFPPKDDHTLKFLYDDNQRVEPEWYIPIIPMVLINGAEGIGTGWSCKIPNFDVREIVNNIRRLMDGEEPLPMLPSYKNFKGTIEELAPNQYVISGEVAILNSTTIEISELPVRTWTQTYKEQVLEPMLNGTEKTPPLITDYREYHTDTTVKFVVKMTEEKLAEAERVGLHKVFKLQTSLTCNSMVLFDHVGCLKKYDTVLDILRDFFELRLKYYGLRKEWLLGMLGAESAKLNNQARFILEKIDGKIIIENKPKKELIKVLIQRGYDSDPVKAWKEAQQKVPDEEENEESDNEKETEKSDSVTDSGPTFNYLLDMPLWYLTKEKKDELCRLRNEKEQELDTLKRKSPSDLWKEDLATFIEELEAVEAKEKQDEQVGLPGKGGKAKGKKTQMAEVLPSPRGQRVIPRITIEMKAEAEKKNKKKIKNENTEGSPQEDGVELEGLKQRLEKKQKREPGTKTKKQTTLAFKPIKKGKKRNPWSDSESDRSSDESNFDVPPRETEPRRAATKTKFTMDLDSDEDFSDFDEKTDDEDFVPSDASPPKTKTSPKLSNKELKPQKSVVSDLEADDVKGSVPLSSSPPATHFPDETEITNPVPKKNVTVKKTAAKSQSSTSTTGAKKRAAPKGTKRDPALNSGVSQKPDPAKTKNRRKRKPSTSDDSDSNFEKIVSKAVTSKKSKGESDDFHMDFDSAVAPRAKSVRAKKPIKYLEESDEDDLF
Procedure, shortened: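 Purified human topoisomerase IIα (4 units) with 200 ng supercoiled pBR322 and compound at 2 µM, 30 min at 30 °C in 10 mM Tris-HCl pH 7.9, 50 mM NaCl, 5 mM MgCl2, 1 mM EDTA, 1 mM ATP, 15 µg/mL BSA; EDTA-stopped; 1% agarose gel in TAE, ethidium bromide, UV visualisation.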

COLO 205 [7] = assay: Cell cycle arrest in human COLO205 cells assessed as accumulation at G2/M phase at 2 uM after 24 hrs by propidium iodide staining-based FACS flow cytometric analysis (reference value: 29.52%); type: functional
COLO 205 [8] = assay: Cell cycle arrest in human COLO205 cells assessed as accumulation at S phase at 2 uM after 24 hrs by propidium iodide staining-based FACS flow cytometric analysis (reference value: 4.21%); type: functional
COLO 205 [9] = assay: Cell cycle arrest in human COLO205 cells assessed as accumulation at G0/G1 phase at 2 uM after 24 hrs by propidium iodide staining-based FACS flow cytometric analysis (reference value: 65.23%); type: functional
COLO 205 [10] = assay: Cytotoxicity against human COLO205 cells assessed as reduction in cellular ATP level at 2 uM after 24 hrs by bioluminescence assay; type: functional, cell-based
Procedure, shortened: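 Colo-205 cells exposed 24 h at 2 µM, lysed in ice-cold RIPA, debris spun off at 4 °C; intracellular ATP in supernatant by luciferin-luciferase bioluminescence kit; three independent experiments, mean ± S.D., untreated control.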

COLO 205 [11] = assay: Cytotoxicity against human COLO205 cells assessed as viable cells at 2 uM after 24 hrs by trypan blue exclusion assay; type: functional, cell-based
Procedure, shortened: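 Colo-205 cells treated 24 h at 1, 2 and 4 µM, trypsinised, mixed with 0.4% trypan blue (10 µl per 100 µl cells), counted on haemocytometer; percentage dead cells calculated; triplicate samples.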

MDA-MB-231 [12] = assay: Cytotoxicity against human MDA-MB-231 cells assessed as cell viability at 2 to 4 uM after 24 hrs by MTT assay; type: functional, cell-based
Procedure, shortened: (§3)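 Colo-205 (RPMI, 10% FCS) and MDA-MB-231 (DMEM, 2 mM glutamax, 10% FCS, penicillin/streptomycin) seeded at 1 104 cells/well, 18 h preincubation; fresh medium with compound at 0.5, 1, 2 and 4 µM for 24 h at 37 °C; MTT 2 h, formazan solubilised, OD 570 nm; DMSO ≤0.25%, DMSO-only wells as untreated control.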

COLO 205 [13] = assay: Cytotoxicity against human COLO205 cells assessed as cell viability at 2 to 4 uM after 24 hrs by MTT assay; type: functional, cell-based; procedure, shortened: as §3
MDA-MB-231 [14] = assay: Cytotoxicity against human MDA-MB-231 cells assessed as cell viability at <0.5 to 1 uM after 24 hrs by MTT assay; type: functional, cell-based; procedure, shortened: as §3
COLO 205 [15] = assay: Cytotoxicity against human COLO205 cells assessed as cell viability at <0.5 to 1 uM after 24 hrs by MTT assay; type: functional, cell-based; procedure, shortened: as §3

| Structure (SMILES) | GI50 (SiHa) | GI50 (A549; A549, 48 h) | GI50 (HOP-62; HOP-62, 48 h) | GI50 (COLO 205 [1]; COLO 205, 48 h) | GI50 [2] | GI50 (Gurav) | GI50 (KB) | GI50 (MCF7) | GI50 (ZR-75-1; ZR-75-1, 48 h) | GI50 (HOP-62) | GI50 (COLO 205 [1]) | GI50 [3] | GI50 (A2780; A2780, 48 h) | further results |
| --- | --- | --- | --- | --- | --- | --- | --- | --- | --- | --- | --- | --- | --- | --- |
| COc1cc([C@@H]2c3cc4c(cc3[C@@H](NC(=O)c3ccc(NC(=O)Nc5ccc(F)c(Cl)c5)cc3)[C@H]3COC(=O)[C@H]23)OCO4)cc(OC)c1OC | inactive | 1500 nM | 2710 nM | 2520 nM | 2610 nM | inactive | 2010 nM | 120 nM | 2900 nM | – | – | – | – | GI50 (A2780): inactive |
| COc1cc([C@@H]2c3cc4c(cc3[C@@H](NC(=O)c3ccc(NC(=O)Nc5c(Cl)cccc5Cl)cc3)[C@H]3COC(=O)[C@H]23)OCO4)cc(OC)c1OC | inactive | – | – | – | – | inactive | 2800 nM | 150 nM | – | inactive | inactive | – | – | GI50 (A2780): inactive; GI50 (A549): inactive; GI50 (DWD): inactive; GI50 (ZR-75-1): inactive |
| COc1cc([C@@H]2c3cc4c(cc3[C@@H](NC(=O)c3ccc(NC(=O)Nc5cc(C)cc(C)c5)cc3)[C@H]3COC(=O)[C@H]23)OCO4)cc(OC)c1OC | inactive | – | – | – | 1600 nM | – | 2310 nM | 150 nM | 2910 nM | inactive | inactive | 2700 nM | – | GI50 (A2780): inactive; GI50 (A549): inactive |
| COc1cc([C@@H]2c3cc4c(cc3[C@@H](NC(=O)c3ccc(NC(=O)Nc5cccc6ccccc56)cc3)[C@H]3COC(=O)[C@H]23)OCO4)cc(OC)c1OC | 2300 nM | 2010 nM | – | 2230 nM | – | – | inactive | 110 nM | 2000 nM | inactive | – | 2900 nM | 2220 nM | GI50 (DWD): inactive |
| COc1cc([C@@H]2c3cc4c(cc3[C@@H](NC(=O)c3ccc(NC(=O)NCCCl)cc3)[C@H]3COC(=O)[C@H]23)OCO4)cc(OC)c1OC | inactive | 1120 nM | 120 nM | 10 nM | 1600 nM | – | 210 nM | 100 nM | 2900 nM | – | – | 100 nM | 1300 nM | Activity (COLO 205 [4]): Active; Activity (COLO 205 [5]): Active; Inhibition of relaxation (qualitative call) [6]: Active; Activity (COLO 205 [7]): 18.15%; Percent of cells in S phase (COLO 205 [8]): 5.62%; Activity (COLO 205 [9]): 76.22%; Activity (COLO 205 [10]): Active; Activity (COLO 205 [11]): Active; Activity (MDA-MB-231 [12]): Active; Activity (COLO 205 [13]): Active; Activity (MDA-MB-231 [14]): inactive; Activity (COLO 205 [15]): inactive |
| COc1cc([C@@H]2c3cc4c(cc3[C@@H](NC(=O)c3ccc(NC(=O)NCc5ccco5)cc3)[C@H]3COC(=O)[C@H]23)OCO4)cc(OC)c1OC | inactive | 2620 nM | – | 2340 nM | 2500 nM | inactive | 1930 nM | 2900 nM | 2600 nM | inactive | – | – | 2300 nM | – |
| COc1ccc(NC(=O)Nc2ccc(C(=O)N[C@@H]3c4cc5c(cc4[C@@H](c4cc(OC)c(OC)c(OC)c4)[C@H]4C(=O)OC[C@@H]43)OCO5)cc2)cc1 | inactive | 1500 nM | 120 nM | 20 nM | 1700 nM | – | 2310 nM | 1100 nM | 180 nM | – | – | 240 nM | 1350 nM | Activity (COLO 205 [4]): Active; Activity (COLO 205 [5]): Active; Inhibition of relaxation (qualitative call) [6]: Active; Activity (COLO 205 [7]): 17.88%; Percent of cells in S phase (COLO 205 [8]): 5.09%; Activity (COLO 205 [9]): 76.61%; Activity (COLO 205 [10]): Active; Activity (COLO 205 [11]): Active; Activity (MDA-MB-231 [12]): Active; Activity (COLO 205 [13]): Active; Activity (MDA-MB-231 [14]): inactive; Activity (COLO 205 [15]): inactive |
| COc1cc([C@@H]2c3cc4c(cc3[C@@H](NC(=O)c3ccc(NC(=O)Nc5cccc(Cl)c5)cc3)[C@H]3COC(=O)[C@H]23)OCO4)cc(OC)c1OC | inactive | – | 2500 nM | 2600 nM | 2300 nM | – | inactive | 2600 nM | 2900 nM | – | – | 2010 nM | 2800 nM | GI50 (A549): inactive |
| COc1cccc2c1C(=O)c1c(O)c3c(c(O)c1C2=O)C[C@@](O)(C(=O)CO)C[C@@H]3O[C@H]1C[C@H](N)[C@H](O)[C@H](C)O1 [DOXORUBICIN] | 170 nM | – | 140 nM | 140 nM | 100 nM | – | 170 nM | 170 nM | – | – | – | 170 nM | 160 nM | – |
| COc1cc([C@@H]2c3cc4c(cc3[C@@H](NC(=O)c3ccc(NC(=O)NCCBr)cc3)[C@H]3COC(=O)[C@H]23)OCO4)cc(OC)c1OC | 210 nM | 100 nM | 100 nM | 10 nM | 170 nM | – | inactive | 140 nM | 160 nM | – | – | 1850 nM | 140 nM | Activity (COLO 205 [4]): Active; Activity (COLO 205 [5]): Active; Inhibition of relaxation (qualitative call) [6]: Active; Activity (COLO 205 [7]): 19.94%; Percent of cells in S phase (COLO 205 [8]): 5.96%; Activity (COLO 205 [9]): 74.1%; Activity (COLO 205 [10]): Active; Activity (COLO 205 [11]): Active; Activity (MDA-MB-231 [12]): Active; Activity (COLO 205 [13]): Active; Activity (MDA-MB-231 [14]): inactive; Activity (COLO 205 [15]): inactive |
| COc1cc([C@@H]2c3cc4c(cc3[C@@H](NC(=O)c3ccc(NC(=O)Nc5ccc(Br)s5)cc3)[C@H]3COC(=O)[C@H]23)OCO4)cc(OC)c1OC | 2900 nM | 1400 nM | 2600 nM | – | 100 nM | inactive | 2500 nM | 120 nM | 2400 nM | – | inactive | – | 2100 nM | – |
| COc1cc([C@@H]2c3cc4c(cc3[C@@H](NC(=O)c3ccc(NC(=O)Nc5cc(C(F)(F)F)cc(C(F)(F)F)c5)cc3)[C@H]3COC(=O)[C@H]23)OCO4)cc(OC)c1OC | inactive | 2980 nM | – | – | – | inactive | 2600 nM | 2700 nM | 2220 nM | inactive | inactive | – | 2300 nM | GI50 (DWD): inactive |

— ChEMBL document CHEMBL2417468, “4β-[4'-(1-(Aryl)ureido)benzamide]podophyllotoxins as DNA topoisomerase I and IIα inhibitors and apoptosis inducing agents” (2013)
